According to ChEMBL document CHEMBL2177098, “Synthesis and evaluation of novel ¹⁸F labeled 2-pyridinylbenzoxazole and 2-pyridinylbenzothiazole derivatives as ligands for positron emission tomography (PET) imaging of β-amyloid plaques” (J Med Chem, 2012):

How the values were obtained:
Stomach [1] = assay: Drug uptake in ICR mouse stomach assessed per organ at 370 kBq/100 ul, iv at 30 mins by gamma-counting analysis; type: ADME, organism-based; conditions: in vivo, 0.5 h
Procedure, shortened: (§1)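 Male ICR mice (5 weeks, about 20 g) got 18F tracer in saline (370 KBq per 100 μL) via tail vein; n = 5 per time point, killed at 2, 10, 30, 60 min. Organs removed and γ-counted against diluted injectate; expressed as % injected dose per organ.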

Intestine [2] = assay: Drug uptake in ICR mouse intestine assessed per organ at 370 kBq/100 ul, iv at 60 mins by gamma-counting analysis; type: ADME, organism-based; conditions: in vivo, 1 h; procedure, shortened: as §1
Liver [3] = assay: Drug uptake in ICR mouse liver at 370 kBq/100 ul, iv at 2 mins by gamma-counting analysis; type: ADME, organism-based; conditions: in vivo
Procedure, shortened: (§2)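 Male ICR mice (5 weeks, about 20 g) got 18F tracer in saline (370 KBq per 100 μL) via tail vein; n = 5 per time point, killed at 2, 10, 30, 60 min. Organs weighed and γ-counted; percent dose per gram wet tissue from comparison with diluted injectate aliquots.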

[4] = n-Octanol-PBS buffer partition coefficient, log D of the compound at 1.5 MBq after 3 mins at pH 7.4; type: physicochemical
Procedure, shortened: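 The tracer was partitioned between n-octanol and PBS by vortexing for 3 min at room temperature, then centrifuged for 5 min at 3000 rpm. Samples of the octanol (50 μL) and aqueous (500 μL) layers were counted. log D is the log of the octanol/PBS counts-per-gram ratio. The octanol layer was repartitioned until values were consistent. Measured in triplicate and repeated three times.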

Brain [5] = assay: Drug uptake in ICR mouse brain at 370 kBq/100 ul, iv at 2 mins by gamma-counting analysis; type: ADME, organism-based; conditions: in vivo; procedure, shortened: as §2
Heart [6] = assay: Drug uptake in ICR mouse heart at 370 kBq/100 ul, iv at 10 mins by gamma-counting analysis; type: ADME, organism-based; conditions: in vivo; procedure, shortened: as §2
Lung [7] = assay: Drug uptake in ICR mouse lung at 370 kBq/100 ul, iv at 10 mins by gamma-counting analysis; type: ADME, organism-based; conditions: in vivo; procedure, shortened: as §2
Spleen [8] = assay: Drug uptake in ICR mouse spleen at 370 kBq/100 ul, iv at 10 mins by gamma-counting analysis; type: ADME, organism-based; conditions: in vivo; procedure, shortened: as §2
Brain [9] = assay: Drug uptake in ICR mouse brain at 370 kBq/100 ul, iv at 30 mins by gamma-counting analysis; type: ADME, organism-based; conditions: in vivo, 0.5 h; procedure, shortened: as §2
Stomach [10] = assay: Drug uptake in ICR mouse stomach assessed per organ at 370 kBq/100 ul, iv at 60 mins by gamma-counting analysis; type: ADME, organism-based; conditions: in vivo, 1 h
Procedure, shortened: (§3)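 Normal male ICR mice (5 weeks, about 20 g) received the ¹⁸F tracer in saline (370 KBq per 100 μL) by tail-vein injection. Groups of n = 5 were killed at 2, 10, 30 and 60 min. Organs were removed, weighed and γ-counted against diluted aliquots of the injectate, giving % dose per gram. Stomach and intestine were expressed per organ. The brain ratio is 2 min/60 min uptake. Values are mean ± SD.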

Kidney [11] = assay: Drug uptake in ICR mouse kidney at 370 kBq/100 ul, iv at 30 mins by gamma-counting analysis; type: ADME, organism-based; conditions: in vivo, 0.5 h; procedure, shortened: as §2
Blood [12] = assay: Drug uptake in ICR mouse blood at 370 kBq/100 ul, iv at 30 mins by gamma-counting analysis; type: ADME, organism-based; conditions: in vivo, 0.5 h; procedure, shortened: as §2
Brain [13] = assay: Drug uptake in ICR mouse brain at 370 kBq/100 ul, iv at 60 mins by gamma-counting analysis; type: ADME, organism-based; conditions: in vivo, 1 h; procedure, shortened: as §2
Heart [14] = assay: Drug uptake in ICR mouse heart at 370 kBq/100 ul, iv at 2 mins by gamma-counting analysis; type: ADME, organism-based; conditions: in vivo; procedure, shortened: as §2
Heart [15] = assay: Drug uptake in ICR mouse heart at 370 kBq/100 ul, iv at 60 mins by gamma-counting analysis; type: ADME, organism-based; conditions: in vivo, 1 h; procedure, shortened: as §2
Heart [16] = assay: Drug uptake in ICR mouse heart at 370 kBq/100 ul, iv at 30 mins by gamma-counting analysis; type: ADME, organism-based; conditions: in vivo, 0.5 h; procedure, shortened: as §2
[17] = Displacement of [125I]-IMPY from amyloid beta (1 to 42) fibrils after 2 hrs by gamma-counting analysis
Procedure, shortened: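 Competition binding with aggregated Aβ1-42 fibrils and [125I]IMPY (60000−100000 cpm/100 μL) in 0.05% BSA (1 mL total); inhibitors 10⁻⁴−10^−8.5 M in ethanol. Incubated 37 °C for 2 h, then GF/B vacuum filtration with PBS (0.02 M, pH 7.4) washes and γ counting. Three repeats; IC50 converted to Ki by Cheng−Prusoff.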

Brain [18] = assay: Drug uptake in ICR mouse brain at 370 kBq/100 ul, iv at 10 mins by gamma-counting analysis; type: ADME, organism-based; conditions: in vivo; procedure, shortened: as §2
Liver [19] = assay: Drug uptake in ICR mouse liver at 370 kBq/100 ul, iv at 30 mins by gamma-counting analysis; type: ADME, organism-based; conditions: in vivo, 0.5 h; procedure, shortened: as §2
Spleen [20] = assay: Drug uptake in ICR mouse spleen at 370 kBq/100 ul, iv at 60 mins by gamma-counting analysis; type: ADME, organism-based; conditions: in vivo, 1 h; procedure, shortened: as §2
Spleen [21] = assay: Drug uptake in ICR mouse spleen at 370 kBq/100 ul, iv at 30 mins by gamma-counting analysis; type: ADME, organism-based; conditions: in vivo, 0.5 h; procedure, shortened: as §2
Liver [22] = assay: Drug uptake in ICR mouse liver at 370 kBq/100 ul, iv at 10 mins by gamma-counting analysis; type: ADME, organism-based; conditions: in vivo; procedure, shortened: as §2
Bone [23] = assay: Drug uptake in ICR mouse bone at 370 kBq/100 ul, iv at 30 mins by gamma-counting analysis; type: ADME, organism-based, Bone element; conditions: in vivo, 0.5 h; procedure, shortened: as §2
Intestine [24] = assay: Drug uptake in ICR mouse intestine assessed per organ at 370 kBq/100 ul, iv at 2 mins by gamma-counting analysis; type: ADME, organism-based; conditions: in vivo; procedure, shortened: as §1
Kidney [25] = assay: Drug uptake in ICR mouse kidney at 370 kBq/100 ul, iv at 60 mins by gamma-counting analysis; type: ADME, organism-based; conditions: in vivo, 1 h; procedure, shortened: as §2
Lung [26] = assay: Drug uptake in ICR mouse lung at 370 kBq/100 ul, iv at 2 mins by gamma-counting analysis; type: ADME, organism-based; conditions: in vivo; procedure, shortened: as §2
Lung [27] = assay: Drug uptake in ICR mouse lung at 370 kBq/100 ul, iv at 30 mins by gamma-counting analysis; type: ADME, organism-based; conditions: in vivo, 0.5 h; procedure, shortened: as §2
Blood [28] = assay: Drug uptake in ICR mouse blood at 370 kBq/100 ul, iv at 2 mins by gamma-counting analysis; type: ADME, organism-based; conditions: in vivo; procedure, shortened: as §2
Brain [29] = assay: Drug uptake in wild type C57BL6 mouse brain at 370 KBq/100 ul after 1 hr by autoradiographic analysis; type: ADME, tissue-based; conditions: in vitro
Procedure, shortened: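 Paraffin brain sections from 12-month-old male control C57BL6 mice were deparaffinized through xylene and graded ethanol, then held in PBS (0.2 M, pH 7.4) for 30 min. They were incubated with the ¹⁸F tracer (370 KBq per 100 μL) for 1 h at room temperature. Sections were washed in 40% EtOH, rinsed with water for 1 min, dried, and exposed to a phosphor plate for 2 h. The same sections were then stained with thioflavin S.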

Spleen [30] = assay: Drug uptake in ICR mouse spleen at 370 kBq/100 ul, iv at 2 mins by gamma-counting analysis; type: ADME, organism-based; conditions: in vivo; procedure, shortened: as §2
Liver [31] = assay: Drug uptake in ICR mouse liver at 370 kBq/100 ul, iv at 60 mins by gamma-counting analysis; type: ADME, organism-based; conditions: in vivo, 1 h; procedure, shortened: as §2
Lung [32] = assay: Drug uptake in ICR mouse lung at 370 kBq/100 ul, iv at 60 mins by gamma-counting analysis; type: ADME, organism-based; conditions: in vivo, 1 h; procedure, shortened: as §2
Blood [33] = assay: Drug uptake in ICR mouse blood at 370 kBq/100 ul, iv at 10 mins by gamma-counting analysis; type: ADME, organism-based; conditions: in vivo; procedure, shortened: as §2
Bone [34] = assay: Drug uptake in ICR mouse bone at 370 kBq/100 ul, iv at 2 mins by gamma-counting analysis; type: ADME, organism-based, Bone element; conditions: in vivo; procedure, shortened: as §2
Stomach [35] = assay: Drug uptake in ICR mouse stomach assessed per organ at 370 kBq/100 ul, iv at 10 mins by gamma-counting analysis; type: ADME, organism-based; conditions: in vivo; procedure, shortened: as §1
Kidney [36] = assay: Drug uptake in ICR mouse kidney at 370 kBq/100 ul, iv at 10 mins by gamma-counting analysis; type: ADME, organism-based; conditions: in vivo; procedure, shortened: as §2
Intestine [37] = assay: Drug uptake in ICR mouse intestine assessed per organ at 370 kBq/100 ul, iv at 30 mins by gamma-counting analysis; type: ADME, organism-based; conditions: in vivo, 0.5 h; procedure, shortened: as §1
Intestine [38] = assay: Drug uptake in ICR mouse intestine assessed per organ at 370 kBq/100 ul, iv at 10 mins by gamma-counting analysis; type: ADME, organism-based; conditions: in vivo; procedure, shortened: as §1
Stomach [39] = assay: Drug uptake in ICR mouse stomach assessed per organ at 370 kBq/100 ul, iv at 2 mins by gamma-counting analysis; type: ADME, organism-based; conditions: in vivo; procedure, shortened: as §1
Blood [40] = assay: Drug uptake in ICR mouse blood at 370 kBq/100 ul, iv at 60 mins by gamma-counting analysis; type: ADME, organism-based; conditions: in vivo, 1 h; procedure, shortened: as §2
Bone [41] = assay: Drug uptake in ICR mouse bone at 370 kBq/100 ul, iv at 60 mins by gamma-counting analysis; type: ADME, organism-based, Bone element; conditions: in vivo, 1 h; procedure, shortened: as §2
Bone [42] = assay: Drug uptake in ICR mouse bone at 370 kBq/100 ul, iv at 10 mins by gamma-counting analysis; type: ADME, organism-based, Bone element; conditions: in vivo; procedure, shortened: as §2
Kidney [43] = assay: Drug uptake in ICR mouse kidney at 370 kBq/100 ul, iv at 2 mins by gamma-counting analysis; type: ADME, organism-based; conditions: in vivo; procedure, shortened: as §2
Brain [44] = assay: Ratio of drug uptake in brain at 2 mins to drug uptake in brain at 60 mins in ICR mouse at 370 KBq/100 ul, iv; type: ADME, organism-based; conditions: in vivo; procedure, shortened: as §3

Drug uptake (Stomach [1]): 9.26 %ID | Drug uptake (Intestine [2]): 28.54 %ID | Drug uptake (Liver [3]): 13.25 % ID/g | logD at 0.05 h [4]: 3.26 | Drug uptake (Brain [5]): 3.79 % ID/g | Drug uptake (Heart [6]): 3.51 % ID/g | Drug uptake (Lung [7]): 2.34 % ID/g | Drug uptake (Spleen [8]): 2.69 % ID/g | Drug uptake (Brain [9]): 1.85 % ID/g | Drug uptake (Stomach [10]): 6.45 %ID | Drug uptake (Kidney [11]): 4.2 % ID/g | Drug uptake (Blood [12]): 2.74 % ID/g | Drug uptake (Brain [13]): 1.82 % ID/g | Drug uptake (Heart [14]): 5.24 % ID/g | Drug uptake (Heart [15]): 2.73 % ID/g | Drug uptake (Heart [16]): 2.97 % ID/g | Ki [17]: 9.9 nM | Drug uptake (Brain [18]): 1.97 % ID/g | Drug uptake (Liver [19]): 7.24 % ID/g | Drug uptake (Spleen [20]): 2.34 % ID/g | Drug uptake (Spleen [21]): 2.41 % ID/g | Drug uptake (Liver [22]): 5.41 % ID/g | Drug uptake (Bone [23]): 4.71 % ID/g | Drug uptake (Intestine [24]): 8.13 %ID | Drug uptake (Kidney [25]): 3.21 % ID/g | Drug uptake (Lung [26]): 3.03 % ID/g | Drug uptake (Lung [27]): 2.64 % ID/g | Drug uptake (Blood [28]): 5.47 % ID/g | Drug uptake (Brain [29]): Not Active | Drug uptake (Spleen [30]): 3 % ID/g | Drug uptake (Liver [31]): 3.46 % ID/g | Drug uptake (Lung [32]): 1.87 % ID/g | Drug uptake (Blood [33]): 3.05 % ID/g | Drug uptake (Bone [34]): 1.79 % ID/g | Drug uptake (Stomach [35]): 5.1 %ID | Drug uptake (Kidney [36]): 5.14 % ID/g | Drug uptake (Intestine [37]): 28.15 %ID | Drug uptake (Intestine [38]): 14.45 %ID | Drug uptake (Stomach [39]): 2.66 %ID | Drug uptake (Blood [40]): 2.87 % ID/g | Drug uptake (Bone [41]): 6.39 % ID/g | Drug uptake (Bone [42]): 2.7 % ID/g | Drug uptake (Kidney [43]): 8.27 % ID/g | Ratio (Brain [44]): 2.08
SMILES: CN(C)c1ccc(-c2nc3cc(OCCOCCOCC[18F])ccc3o2)cn1
